Measured values from different studies.
Compare with care: the assays were run in different laboratories.
Effect on: enzyme activity
Action: inhibitor
IGF1R: Insulin-like growth factor 1 receptor (IGF1R, Homo sapiens, UniProt P08069)
IGF1R phosphorylated: Insulin-like growth factor 1 receptor, phosphorylated (IGF1R, Homo sapiens, UniProt P08069)

SMILES | target | test | setting | remaining activity [%]
Cn1c(=O)n(-c2ccc(C(C)(C)C#N)cc2)c2c3cc(-c4cnc5ccccc5c4)ccc3ncc21 | IGF1R | – | 10 µM | 72
CC(C)(C)c1nc2c(s1)c1nc(N)ncc1c1ccc(NS(=O)(=O)c3c(F)cccc3F)c(F)c12 | IGF1R | radiometric | 1 µM | 100
FC(F)c1nc2ccccc2n1-c1nc(N2CCOCC2)nc(N2CCOCC2)n1 | IGF1R | – | 10 µM | 87
Nc1nc(NC2CCCCC2)sc1C(=O)c1ccccc1 | IGF1R | – | 10 µM | 80
CCN(CC)c1ccc(C2=NNC(=O)CC2C)cc1[N+](=O)[O-] (stereo not shown) | IGF1R | – | 10 µM | 86
CC(C)(C)C(=O)c1sc(NC2CCCCC2)nc1N | IGF1R | – | 10 µM | 118
COc1cc(Cl)c(C(=O)N[C@@H](CN[C@H]2CC[C@@H](N)CC2)Cc2ccc(C#N)cc2)cc1-c1ccc(CN[C@H](C)c2ccc(C)cc2)o1 | IGF1R phosphorylated | – | 1 µM | 117
CCCOc1ccc(OC)c(F)c1C(=O)c1ccc(C(=O)N[C@@H]2CNC[C@H]2NC(=O)c2ccc3[nH]ncc3c2)cc1 | IGF1R | – | 10 µM | 90
CCN(CC)CCNC(=O)c1c(C)[nH]c(/C=C2\C(=O)Nc3ccc(F)cc32)c1C | IGF1R | – | 0.1 µM | 75
Cc1cnc(NC2CCOCC2)nc1-n1cnc(C(=O)NC(CN)c2cc(F)cc(Cl)c2)c1 (stereo not shown) | IGF1R phosphorylated | radiometric | 1 µM | 108
O=C(Nc1cnn(-c2csc(C(=O)NC3COC3)c2)c1)Nc1ccccc1Cl | IGF1R | – | 5 µM | 95.8
COc1cc(Nc2cnc(C#N)c(O[C@H](C)CN(C)C)n2)ncc1-c1cnn(C)c1 | IGF1R | radiometric | 1 µM | 100
Cc1[nH]c(/C=C2\C(=O)Nc3ccc(F)cc32)c(C)c1C(=O)N[C@H]1CCN(C(=O)N(C)C)C1 | IGF1R | – | 0.1 µM | 115
